Source: ChEMBL document CHEMBL1255259, “Phosphorothioate-modified oligodeoxynucleotides inhibit human cytomegalovirus replication by blocking virus entry” (Antimicrob Agents Chemother, 2008)
The source made the active and inactive calls. The calls are words filed in the database; no cut-off is given here.

How the values were obtained:
Human betaherpesvirus 5 [1] = assay: Antimicrobial activity against Human cytomegalovirus AD169 infected in HELF assessed as inhibition of viral replication at 1 uM measured after 6 days post-infection; assay type: functional, organism-based
[2] = Cytotoxicity against HELF assessed as cell viability after 6 days by MTT assay; assay type: cell-based; conditions: human, HELF cells
How it was run: (§1)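 HELF exposed to rising ODN concentrations (up to 10 μM) for 6 days; viable cells measured by MTT. CC50 taken as concentration that cuts viability to 50%.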

Human betaherpesvirus 5 [3] = assay: Antimicrobial activity against Human cytomegalovirus isolate 1814 infected in compound pretreated HELF assessed as inhibition of viral replication; assay type: functional, organism-based; conditions: Human betaherpesvirus 5, isolate 1814, HELF
How it was run: (§2)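 HELF pretreated 1 h with ODN, infected with clinical HCMV isolate (VR1814 or AL1, HUVEC-propagated) at MOI 1; ODN kept after 2 h adsorption. At 6 days p.i., yield titrated on HELF; IC50 from concentration–plaque reduction plot.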

Human betaherpesvirus 5 [4] = assay: Antimicrobial activity against Human cytomegalovirus TB40 expressing EGPF tagged UL32 infected in HELF assessed as inhibition of inhibition of viral adsorption at 0.1 uM after 2 hrs by fluorescence microscopy; assay type: functional, organism-based
How it was run: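 Prechilled HELF on coverslips exposed to ODN (0.1 μM) or heparin (30 μg/ml) 1 h at 4°C, then infected with HCMV TB40 UL32-EGFP (MOI 20) 2 h at 4°C to permit attachment only. Washed in ice-cold PBS, fixed in 4% formaldehyde, propidium iodide counterstain; green virions imaged by confocal fluorescence microscopy. Done twice.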

[5] = Cytotoxicity against HELF assessed as cell viability by MTT assay after 6 days at <=10 uM; assay type: cell-based; conditions: human, 144 h; how it was run: as §1
Human betaherpesvirus 5 [6] = assay: Antimicrobial activity against Human cytomegalovirus AD169 infected in HELF assessed as inhibition of viral replication at 0.1 uM measured after 6 days post-infection; assay type: functional, organism-based
Human betaherpesvirus 5 [7] = assay: Antimicrobial activity against Human cytomegalovirus AD169 infected in 1 uM compound pretreated HELF assessed as inhibition of viral replication measured after 6 days post-infection; assay type: functional, organism-based
How it was run: (§3)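 HELF pretreated with ODN 1 h before infection with HCMV AD169 (MOI 1); ODN kept in medium after 2 h adsorption at 37°C. At 6 days p.i., cells plus supernatants sonicated and titrated by plaque assay on HELF; plaques counted microscopically, expressed as PFU/ml (log10) or % of control. IC50/IC90 by linear regression; duplicate wells, three independent experiments, means ± SD.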

Human betaherpesvirus 5 [8] = assay: Antimicrobial activity against Human cytomegalovirus AD169 infected in compound pretreated HELF assessed as expression of immediate early 2 protein by immunoblotting; assay type: functional, organism-based
How it was run: (§4)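 HELF pretreated with ODN (1 μM) 1 h before and during infection with HCMV AD169 (MOI 1). Whole-cell extracts taken at set times p.i., run on 8% SDS-PAGE (50 μg protein/lane), immunoblotted with MAbs to IE1/IE2, UL44 (early) or UL99 (late); actin as loading control.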

Human alphaherpesvirus 1 [9] = assay: Antimicrobial activity against Human herpesvirus 1 infected in compound pretreated HELF assessed as inhibition of viral replication at 1 uM; assay type: functional, organism-based
How it was run: (§5)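 HELF pretreated with ODN (0.1 or 1 μM) 1 h before infection with a clinical HSV-1 isolate at MOI 0.1; ODN kept in medium after 2 h adsorption. Harvest at 48 h p.i., sonication, plaque titration on Vero cells. Means ± SD of three independent experiments.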

Human betaherpesvirus 5 [10] = assay: Antimicrobial activity against Human cytomegalovirus AD169 infected in compound pretreated HELF assessed as expression of immediate early 1 protein by immunoblotting; assay type: functional, organism-based; how it was run: as §4
Human betaherpesvirus 5 [11] = assay: Antimicrobial activity against Human cytomegalovirus AD169 infected in compound pretreated HELF measured as immediate early 2 mRNA level by RT-PCR; assay type: functional, organism-based
Human betaherpesvirus 5 [12] = assay: Antimicrobial activity against Human cytomegalovirus AD169 infected in 0.1 uM compound pretreated HELF assessed as inhibition of viral replication measured after 6 days post-infection; assay type: functional, organism-based; how it was run: as §3
Human betaherpesvirus 5 [13] = assay: Antimicrobial activity against Human cytomegalovirus AD169 infected in compound pretreated HELF assessed as expression of late protein by immunoblotting; assay type: functional, organism-based; how it was run: as §4
[14] = system: Vesicular stomatitis Indiana virus; assay: Antimicrobial activity against Vesicular stomatitis Indiana virus infected in compound pretreated HELF assessed as inhibition of viral replication; assay type: functional, organism-based
How it was run: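 HELFs exposed to ODN (0.1 or 1 μM) for 1 h, then infected with VSV serotype Indiana at MOI 1 (2 h adsorption, 37°C). ODN kept in the medium until 48 h p.i. Cells and supernatants were pooled, sonicated and titrated by plaque assay on HELFs. Data are means ± standard deviations of three independent experiments, duplicate wells.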

Human betaherpesvirus 5 [15] = assay: Antimicrobial activity against 0.1 uM compound pretreated Human cytomegalovirus AD169 infected in HELF assessed as reduction in viral titer at 4 degC; assay type: functional, organism-based
How it was run: (§6)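 HCMV AD169 (10^4 PFU) incubated with ODN at 0.1 μM at 4 or 37°C for various times; samples then diluted to bring ODN below an antivirally active level; residual infectivity titrated by plaque assay on HELF. Means ± SD of three independent experiments.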

Human betaherpesvirus 5 [16] = assay: Antimicrobial activity against 0.1 uM compound pretreated Human cytomegalovirus AD169 infected in HELF assessed as reduction in viral titer 37 degC; assay type: functional, organism-based; how it was run: as §6
Human betaherpesvirus 5 [17] = assay: Antimicrobial activity against Human cytomegalovirus isolate 1814 infected in compound pretreated HUVEC assessed as inhibition of viral replication; assay type: functional, organism-based; conditions: Human betaherpesvirus 5, isolate 1814, HUVEC
How it was run: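 HUVEC (passages 2–6, EGM-2 with 2% FBS) pretreated 1 h with ODN and infected with HCMV VR1814 at MOI 1; ODN maintained after 2 h adsorption. Yield at 6 days p.i. titrated on HELF; IC50 from concentration-dependent plaque reduction.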

Human alphaherpesvirus 1 [18] = assay: Antimicrobial activity against Human herpesvirus 1 infected in compound pretreated HELF assessed as inhibition of viral replication at 0.1 uM; assay type: functional, organism-based; how it was run: as §5
Human betaherpesvirus 5 [19] = assay: Antimicrobial activity against Human cytomegalovirus AD169 infected in compound pretreated HELF assessed as inhibition of viral replication measured after 6 days post-infection; assay type: functional, organism-based; conditions: Human betaherpesvirus 5, AD169, HELF; how it was run: as §3
[20] = Antimicrobial activity against Murine cytomegalovirus (strain Smith) infected in compound pretreated mouse NIH 3T3 cells assessed as inhibition of viral replication; assay type: functional, cell-based; conditions: Murid betaherpesvirus 1, NIH3T3
How it was run: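 NIH 3T3 pretreated 1 h with ODN, infected with MCMV Smith (MOI 1); ODN kept after 2 h adsorption at 37°C. Harvest at 6 days p.i., sonication, plaque assay on NIH 3T3; IC50 from plaque reduction. Means ± SD, three experiments.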

Human betaherpesvirus 5 [21] = assay: Antimicrobial activity against Human cytomegalovirus isolate AL1 infected in compound pretreated HELF assessed as inhibition of viral replication; assay type: functional, organism-based; conditions: Human betaherpesvirus 5, isolate AL1, HELF; how it was run: as §2
Human betaherpesvirus 5 [22] = assay: Antimicrobial activity against Human cytomegalovirus AD169 infected in 0.1 uM compound pretreated HELF assessed as viral DNA accumulation measured after 48 hrs post-infection by RT-PCR; assay type: functional, organism-based
How it was run: (§7)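 HELF treated with ODN (0.1 μM), then infected with HCMV AD169 (MOI 5). Total genomic DNA collected at 4 and 48 h p.i.; 15 ng analysed by TaqMan real-time PCR for IE1 (50 cycles, 95°C 15 s / 62°C 1 min). Copies normalized to 18S rRNA gene against plasmid standard curve. Means ± SD, three experiments.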

Human betaherpesvirus 5 [23] = assay: Antimicrobial activity against Human herpesvirus 5 strain AD169 infected in HELF assessed as pp65 nuclear localization at 0.1 uM after 2 hrs […]; assay type: functional, organism-based
Human betaherpesvirus 5 [24] = assay: Antimicrobial activity against Human cytomegalovirus AD169 infected in compound pretreated HELF assessed as expression of early protein by immunoblotting; assay type: functional, organism-based; how it was run: as §4
Human betaherpesvirus 5 [25] = assay: Antimicrobial activity against Human cytomegalovirus AD169 infected in compound pretreated HELF measured as immediate early 1 mRNA level by RT-PCR; assay type: functional, organism-based
unidentified adenovirus = assay: Antimicrobial activity against unidentified adenovirus infected in compound pretreated HELF assessed as inhibition of viral replication; assay type: functional, organism-based
How it was run: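 HELF pretreated 1 h with ODN (0.1 or 1 μM), infected with an adenovirus clinical isolate (MOI 1); ODN kept after 2 h adsorption. Harvest at 4 days p.i., sonication, plaque titration on HELF. Means ± SD, three experiments.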

Human betaherpesvirus 5 [26] = assay: Antimicrobial activity against Human cytomegalovirus AD169 infected in 0.1 uM compound pretreated HELF assessed as viral DNA accumulation measured after 4 hrs post-infection by RT-PCR; assay type: functional, organism-based; how it was run: as §7

Cc1cn([C@H]2C[C@H](OP(O)(O)=S)[C@@H](COP(O)(=S)O[C@H]3C[C@H](n4cc(C)c(=O)[nH]c4=O)O[C@@H]3COP(O)(=S)O[C@H]3[C@@H](O)[C@H](n4cnc5c(=O)[nH]c(N)nc54)O[C@@H]3COP(O)(=S)O[C@H]3[C@@H](O)[C@H](n4ccc(N)nc4=O)O[C@@H]3COP(O)(=S)O[C@H]3C[C@H](n4cc(C)c(=O)[nH]c4=O)O[C@@H]3COP(O)(=S)O[C@H]3[C@@H](O)[C@H](n4cnc5c(=O)[nH]c(N)nc54)O[C@@H]3COP(O)(=S)O[C@H]3C[C@H](n4cc(C)c(=O)[nH]c4=O)O[C@@H]3COP(O)(=S)O[C@H]3C[C@H](n4cc(C)c(=O)[nH]c4=O)O[C@@H]3COP(O)(=S)O[C@H]3C[C@H](n4cc(C)c(=O)[nH]c4=O)O[C@@H]3COP(O)(=S)O[C@H]3C[C@H](n4cc(C)c(=O)[nH]c4=O)O[C@@H]3COP(O)(=S)O[C@H]3[C@@H](O)[C@H](n4cnc5c(=O)[nH]c(N)nc54)O[C@@H]3COP(O)(=S)O[C@H]3[C@@H](O)[C@H](n4ccc(N)nc4=O)O[C@@H]3COP(O)(=S)O[C@H]3C[C@H](n4cc(C)c(=O)[nH]c4=O)O[C@@H]3COP(O)(=S)O[C@H]3[C@@H](O)[C@H](n4cnc5c(=O)[nH]c(N)nc54)O[C@@H]3COP(O)(=S)O[C@H]3C[C@H](n4cc(C)c(=O)[nH]c4=O)O[C@@H]3COP(O)(=S)O[C@H]3C[C@H](n4cc(C)c(=O)[nH]c4=O)O[C@@H]3COP(O)(=S)O[C@H]3C[C@H](n4cc(C)c(=O)[nH]c4=O)O[C@@H]3COP(O)(=S)O[C@H]3C[C@H](n4cc(C)c(=O)[nH]c4=O)O[C@@H]3COP(O)(=S)O[C@H]3[C@@H](O)[C@H](n4cnc5c(=O)[nH]c(N)nc54)O[C@@H]3COP(O)(=S)O[C@H]3[C@@H](O)[C@H](n4ccc(N)nc4=O)O[C@@H]3COP(O)(=S)O[C@H]3C[C@H](n4cc(C)c(=O)[nH]c4=O)O[C@@H]3COP(O)(=S)O[C@H]3[C@@H](O)[C@H](n4cnc5c(=O)[nH]c(N)nc54)O[C@@H]3COP(O)(=S)O[C@H]3[C@@H](O)[C@H](n4ccc(N)nc4=O)O[C@@H]3COP(O)(=S)O[C@H]3C[C@H](n4cc(C)c(=O)[nH]c4=O)O[C@@H]3CO)O2)c(=O)[nH]c1=O (stereo partly drawn)
inhibition (Human betaherpesvirus 5 [1]): inactive
CC50 at 144 h [2]: > 10000 nM
IC50 (Human betaherpesvirus 5 [3]): 38 nM
inhibition (Human betaherpesvirus 5 [4]): inactive
Activity [5]: Non-toxic
inhibition (Human betaherpesvirus 5 [6]): inactive
inhibition (Human betaherpesvirus 5 [7]): Active
inhibition (Human betaherpesvirus 5 [8]): Active
inhibition (Human alphaherpesvirus 1 [9]): inactive
inhibition (Human betaherpesvirus 5 [10]): Active
inhibition (Human betaherpesvirus 5 [11]): Active
inhibition (Human betaherpesvirus 5 [12]): Active
inhibition (Human betaherpesvirus 5 [13]): Active
inhibition [14]: inactive
inhibition (Human betaherpesvirus 5 [15]): inactive
inhibition (Human betaherpesvirus 5 [16]): inactive
IC50 (Human betaherpesvirus 5 [17]): 25 nM
inhibition (Human alphaherpesvirus 1 [18]): inactive
IC50 (Human betaherpesvirus 5 [19]): 20 nM
IC90 (Human betaherpesvirus 5 [19]): 65 nM
IC50 [20]: 50 nM
IC50 (Human betaherpesvirus 5 [21]): 44 nM
inhibition (Human betaherpesvirus 5 [22]): Active
inhibition (Human betaherpesvirus 5 [23]): Active
inhibition (Human betaherpesvirus 5 [24]): Active
inhibition (Human betaherpesvirus 5 [25]): Active
inhibition (unidentified adenovirus): inactive
inhibition (Human betaherpesvirus 5 [26]): Active
